In assay [1] the target is T1, Prokineticin receptor 2 (Homo sapiens, UniProt Q8NFJ6). In words: Displacement of [I125]MIT from PKR2 expressed in CHO cell membrane. In kind it is cell membranes.
Assay [2] has as its target T2, Prokineticin receptor 1 (Homo sapiens, UniProt Q8TCW9). In words: Displacement of [I125]MIT from PKR1 expressed in CHO cell membrane. In kind it is cell membranes.
The target in assay [3] is T2, Prokineticin receptor 1. In words: Antagonist activity at PKR1 expressed in CHO cell membrane assessed as reduction of Bv8-induced increase in intracellular calcium level at 1 mM. In kind it is functional, cell-based. More on the design: scale not given: the % may be the effect or the level left. In short, it runs like this: (§1)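 Intact CHO cells transfected with PKR1 or PKR2. Compound preincubated 4 min, then challenged with 1 nM Bv8, and fluorescence followed for 2 min. Intracellular Ca2+ was read as the 340/380 nm […] ratio, and the result was scored as the percentage of cells responding to Bv8.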
In general terms: Calcium assays in cells follow changes in intracellular calcium, usually with a dye or a luminescent sensor.

Assay [4] has as its target T1, Prokineticin receptor 2. In words: Antagonist activity at PKR2 expressed in CHO cell membrane assessed as reduction of Bv8-induced increase in intracellular calcium level at 10 uM. More on the design: scale not given: the % may be the effect or the level left. In kind it is functional, cell-based. In short, it runs like this:
as §1

Assay [5] deals with T1, Prokineticin receptor 2. In words: Antagonist activity at PKR2 expressed in CHO cell membrane assessed as reduction of Bv8-induced increase in intracellular calcium level at 1 mM. It is filed as functional, cell-based. More on the design: scale not given: the % may be the effect or the level left. In short, it runs like this:
as §1

Assay [6] concerns the target T2, Prokineticin receptor 1. In words: Antagonist activity at PKR1 expressed in CHO cell membrane assessed as reduction of Bv8-induced increase in intracellular calcium level at 10 uM. In kind it is functional, cell-based. More on the design: scale not given: the % may be the effect or the level left. A digest of the protocol: as §1
Assay [7] addresses T2, Prokineticin receptor 1. In words: Antagonist activity at PKR1 expressed in CHO cell membrane assessed as reduction of Bv8-induced increase in intracellular calcium level at 100 uM. It is filed as functional, cell-based. More on the design: scale not given: the % may be the effect or the level left. In short, it runs like this: as §1
In assay [8] the target is T2, Prokineticin receptor 1. In words: Antagonist activity at PKR1 expressed in CHO cell membrane assessed as reduction of Bv8-induced increase in intracellular calcium level at 300 nM. It is filed as functional, cell-based. More on the design: scale not given: the % may be the effect or the level left. In short, it runs like this: as §1
Assay [9] addresses T1, Prokineticin receptor 2. In words: Antagonist activity at PKR2 expressed in CHO cell membrane assessed as reduction of Bv8-induced increase in intracellular calcium level at 300 nM. It is filed as functional, cell-based. Further details: scale not given: the % may be the effect or the level left. In short, it runs like this: as §1
The nature of assay [10]: Selectivity for ratio of Ki for PKR2 to Ki for PKR1.
The target of assay [11] is T1, Prokineticin receptor 2. In words: Antagonist activity at PKR2 expressed in CHO cell membrane assessed as reduction of Bv8-induced increase in intracellular calcium level at 100 nM. In kind it is functional, cell-based. More on the design: scale not given: the % may be the effect or the level left. A digest of the protocol:
as §1

Assay [12] concerns the target T2, Prokineticin receptor 1. In words: Antagonist activity at PKR1 expressed in CHO cell membrane assessed as reduction of Bv8-induced increase in intracellular calcium level at 100 nM. More on the design: scale not given: the % may be the effect or the level left. In kind it is functional, cell-based. A digest of the protocol: as §1

T1 sequence (Q8NFJ6 whole entry): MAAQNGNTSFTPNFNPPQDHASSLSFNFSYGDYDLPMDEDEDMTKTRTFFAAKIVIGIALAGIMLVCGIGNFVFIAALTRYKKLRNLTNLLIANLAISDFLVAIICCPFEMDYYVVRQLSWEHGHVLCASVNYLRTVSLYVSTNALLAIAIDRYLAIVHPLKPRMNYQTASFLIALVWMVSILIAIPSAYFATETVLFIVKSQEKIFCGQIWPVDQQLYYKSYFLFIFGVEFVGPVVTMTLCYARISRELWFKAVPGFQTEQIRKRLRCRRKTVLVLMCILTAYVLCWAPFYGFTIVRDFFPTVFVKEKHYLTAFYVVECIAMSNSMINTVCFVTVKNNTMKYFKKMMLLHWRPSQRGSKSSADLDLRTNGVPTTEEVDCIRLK
T2 sequence (Q8TCW9 whole entry): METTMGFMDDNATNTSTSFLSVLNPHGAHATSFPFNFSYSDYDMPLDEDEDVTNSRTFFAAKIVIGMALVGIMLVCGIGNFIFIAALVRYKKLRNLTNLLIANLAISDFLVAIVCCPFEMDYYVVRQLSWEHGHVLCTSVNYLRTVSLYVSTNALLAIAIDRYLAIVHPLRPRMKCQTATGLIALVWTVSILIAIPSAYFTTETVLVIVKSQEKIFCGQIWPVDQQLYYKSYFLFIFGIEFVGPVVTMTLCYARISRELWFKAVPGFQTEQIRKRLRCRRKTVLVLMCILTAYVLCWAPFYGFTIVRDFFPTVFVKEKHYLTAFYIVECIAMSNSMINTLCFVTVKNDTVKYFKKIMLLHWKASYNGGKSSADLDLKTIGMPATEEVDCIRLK

What is called Ki is the dissociation constant of the complex between target and ligand, obtained from inhibition or displacement. For `CCc1ccc(Cn2c(=O)nc(NCCN=C3NCCN3)n(Cc3ccc(OC)cc3)c2=O)cc1`, the Ki on Prokineticin receptor 2 [1] came out at 71.2 µM; at Prokineticin receptor 1 [2] it was 4.72 µM.
For `CCc1ccc(Cn2c(=O)nc(NCCN)n(Cc3ccc(OC)cc3)c2=O)cc1`, the figures for the Ki at Prokineticin receptor 2 [1] and at Prokineticin receptor 1 [2] were 23.4 µM and 0.44 µM, respectively. The Activity at Prokineticin receptor 1 [3] was determined as 0.3%; at Prokineticin receptor 2 [4], 89%; at Prokineticin receptor 2 [5], 2%; at Prokineticin receptor 1 [6] it was 90%.
For `CCc1ccc(Cn2c(=O)nc(NCCNC3=NCCN3)n(Cc3ccc(OC)cc3)c2=O)cc1`, the Activity on Prokineticin receptor 1 [7] stood at 91%.
On to `CCc1ccc(Cn2c(=O)nc(NCCNC(=N)N)n(Cc3ccc(OC)cc3)c2=O)cc1`, for which the Ki at Prokineticin receptor 2 [1] worked out at 1.61 µM; on Prokineticin receptor 1 [2], 0.022 µM. Also, the Activity was 4% on Prokineticin receptor 1 [8], 6% on Prokineticin receptor 2 [9], 48% at Prokineticin receptor 2 [11] and 52% at Prokineticin receptor 1 [12]. The Ratio Ki in assay [10] is 70.
